Results taken from ChEMBL document CHEMBL1135657, “Novel dual inhibitors of AChE and MAO derived from hydroxy aminoindan and phenethylamine as potential treatment for Alzheimer's disease” (J Med Chem, 2002).
pIC50: −log10 of the molar value.

Columns and labels:
[1] = biological target: T1, Amine oxidase [flavin-containing] B (Rattus norvegicus, UniProt P19643); experiment: biochemical; assay type: tissue-based, Brain
T1 sequence (P19643 whole entry): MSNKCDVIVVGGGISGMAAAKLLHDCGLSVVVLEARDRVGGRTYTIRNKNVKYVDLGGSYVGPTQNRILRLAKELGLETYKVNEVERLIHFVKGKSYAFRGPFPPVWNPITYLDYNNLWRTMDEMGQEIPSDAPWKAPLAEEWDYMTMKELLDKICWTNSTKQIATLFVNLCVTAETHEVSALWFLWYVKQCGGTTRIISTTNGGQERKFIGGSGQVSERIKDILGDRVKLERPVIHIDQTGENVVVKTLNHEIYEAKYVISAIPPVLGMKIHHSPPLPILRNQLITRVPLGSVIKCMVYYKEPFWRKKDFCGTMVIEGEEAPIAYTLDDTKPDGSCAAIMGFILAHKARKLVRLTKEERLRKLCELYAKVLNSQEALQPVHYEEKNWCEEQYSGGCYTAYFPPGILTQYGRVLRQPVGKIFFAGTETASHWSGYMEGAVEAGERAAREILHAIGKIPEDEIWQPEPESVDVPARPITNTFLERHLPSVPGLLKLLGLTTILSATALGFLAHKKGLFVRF

[2] = biological target: T2, Amine oxidase [flavin-containing] A (Rattus norvegicus, UniProt P21396); experiment: In vitro inhibitory concentration against Monoamine oxidase A of rat brain homogenates; value ranges from 0.5-3.7; assay type: tissue-based
T2 sequence (P21396 whole entry): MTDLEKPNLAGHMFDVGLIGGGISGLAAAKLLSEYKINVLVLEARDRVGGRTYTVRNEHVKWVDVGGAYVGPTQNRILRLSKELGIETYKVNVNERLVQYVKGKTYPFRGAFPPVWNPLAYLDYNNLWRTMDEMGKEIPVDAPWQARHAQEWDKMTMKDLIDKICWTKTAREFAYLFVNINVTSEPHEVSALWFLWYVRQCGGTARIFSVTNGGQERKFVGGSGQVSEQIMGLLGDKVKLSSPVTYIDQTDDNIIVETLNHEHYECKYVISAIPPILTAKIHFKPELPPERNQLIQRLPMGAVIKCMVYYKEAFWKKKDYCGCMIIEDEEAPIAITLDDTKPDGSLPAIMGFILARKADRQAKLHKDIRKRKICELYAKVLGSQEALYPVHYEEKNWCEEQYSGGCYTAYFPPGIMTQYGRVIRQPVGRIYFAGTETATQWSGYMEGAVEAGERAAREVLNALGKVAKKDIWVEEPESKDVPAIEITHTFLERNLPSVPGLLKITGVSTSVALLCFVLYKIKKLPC

Butyrylcholinesterase [3] = biological target: T3, Butyrylcholinesterase (Equus caballus, UniProt Q9N1N9); experiment: In vitro inhibitory concentration against Butyrylcholinesterase of horse serum; value ranges from 1.89-4.67
Summary of the method: (§1)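 Ellman assay followed, with 200 µM butyrylthiocholine as substrate. Runs were in triplicate with four-point dose-response curves. IC50 and fiducial limits came from log concentration versus % inhibition.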

Acetylcholinesterase [4] = biological target: T4, Acetylcholinesterase (Homo sapiens, UniProt P22303); experiment: In vitro inhibitory concentration against purified Acetylcholinesterase of human erythrocytes; value ranges from 5.4-38.2
[5] = biological target: T1, Amine oxidase [flavin-containing] B; experiment: In vitro inhibitory concentration against Monoamine oxidase B of rat brain homogenates; value ranges from 0.2-0.8; assay type: tissue-based
[6] = biological target: T2, Amine oxidase [flavin-containing] A; experiment: In vitro inhibitory concentration against Monoamine oxidase A of rat brain homogenates; value ranges from 13-17; assay type: tissue-based
Acetylcholinesterase [7] = biological target: T4, Acetylcholinesterase; experiment: In vitro inhibitory concentration against purified Acetylcholinesterase of human erythrocytes; value ranges from 2.2-10.1
Butyrylcholinesterase [8] = biological target: T3, Butyrylcholinesterase; experiment: In vitro inhibitory concentration against Butyrylcholinesterase of horse serum; value ranges from 0.71-0.86
Summary of the method: as §1

[9] = biological target: T2, Amine oxidase [flavin-containing] A; experiment: In vitro inhibitory concentration against Monoamine oxidase A of rat brain homogenates; value ranges from 1.8-2.4; assay type: tissue-based
[10] = biological target: T1, Amine oxidase [flavin-containing] B; experiment: In vitro inhibitory concentration against Monoamine oxidase B of rat brain homogenates; assay type: tissue-based
[11] = biological target: T2, Amine oxidase [flavin-containing] A; experiment: In vitro inhibitory concentration against Monoamine oxidase A of rat brain homogenates; value ranges from 0.005-0.012; assay type: tissue-based
[12] = biological target: T2, Amine oxidase [flavin-containing] A; experiment: In vitro inhibitory concentration against Monoamine oxidase A of rat brain homogenates; value ranges from 60-150; assay type: tissue-based
Acetylcholinesterase [13] = biological target: T4, Acetylcholinesterase; experiment: In vitro inhibitory concentration against purified Acetylcholinesterase of human erythrocytes; value ranges from 0.18-0.44
Acetylcholinesterase [14] = biological target: T4, Acetylcholinesterase; experiment: In vitro inhibitory concentration against purified Acetylcholinesterase of human erythrocytes; value ranges from 2.2-6.9
[15] = biological target: T1, Amine oxidase [flavin-containing] B; experiment: In vitro inhibitory concentration against Monoamine oxidase B of rat brain homogenates; value ranges from 0.18-0.30; assay type: tissue-based
Summary of the method: (§2)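 Rat brain homogenate (in 0.3 M sucrose) as enzyme source; compounds diluted 10⁻²M to 10⁻⁹M in 0.05 M phosphate buffer with 0.15 μM clorgyline; preincubated 60 min at 37 °C, then 10 μM ¹⁴C-phenylethylamine added for 20 min more; stopped with citric acid; metabolites extracted into toluene/ethyl acetate, scintillation counted; activity as % of control, tranylcypromine blank.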

[16] = biological target: T2, Amine oxidase [flavin-containing] A; experiment: In vitro inhibitory concentration against Monoamine oxidase A of rat brain homogenates; value ranges from 14-24; assay type: tissue-based
[17] = biological target: T2, Amine oxidase [flavin-containing] A; experiment: In vitro inhibitory concentration against Monoamine oxidase A of rat brain homogenates; value ranges from 0.014-0.016; assay type: tissue-based
[18] = biological target: T1, Amine oxidase [flavin-containing] B; experiment: In vitro inhibitory concentration against Monoamine oxidase B of rat brain homogenates; value ranges from […]; assay type: tissue-based
Summary of the method: as §2

[19] = biological target: T2, Amine oxidase [flavin-containing] A; experiment: In vitro inhibitory concentration against Monoamine oxidase A of rat brain homogenates; value ranges from 0.5-1.6; assay type: tissue-based
[20] = biological target: T1, Amine oxidase [flavin-containing] B; experiment: In vitro inhibitory concentration against Monoamine oxidase B of rat brain homogenates; value ranges from 0.7-1.3; assay type: tissue-based
[21] = biological target: T2, Amine oxidase [flavin-containing] A; experiment: In vitro inhibitory concentration against Monoamine oxidase A of rat brain homogenates; value ranges from 110-520; assay type: tissue-based
Acetylcholinesterase [22] = biological target: T4, Acetylcholinesterase; experiment: In vitro inhibitory concentration against purified Acetylcholinesterase of human erythrocytes; value ranges from 0.12-0.32
Butyrylcholinesterase [23] = biological target: T3, Butyrylcholinesterase; experiment: In vitro inhibitory concentration against Butyrylcholinesterase of horse serum; value ranges from […]
Summary of the method: as §1

Acetylcholinesterase [24] = biological target: T4, Acetylcholinesterase; experiment: In vitro inhibitory concentration against purified Acetylcholinesterase of human erythrocytes; value ranges from 3.87-11.9
[25] = biological target: T2, Amine oxidase [flavin-containing] A; experiment: In vitro inhibitory concentration against Monoamine oxidase A of rat brain homogenates; assay type: tissue-based
Acetylcholinesterase [26] = biological target: T4, Acetylcholinesterase; experiment: In vitro inhibitory concentration against purified Acetylcholinesterase of human erythrocytes; value ranges from […]-[…]
[27] = biological target: T2, Amine oxidase [flavin-containing] A; experiment: In vitro inhibitory concentration against Monoamine oxidase A of rat brain homogenates; value ranges from 4.3-7.3; assay type: tissue-based
Butyrylcholinesterase [28] = biological target: T3, Butyrylcholinesterase; experiment: In vitro inhibitory concentration against Butyrylcholinesterase of horse serum; value ranges from 1.63-2.45
Summary of the method: as §1

Butyrylcholinesterase [29] = biological target: T3, Butyrylcholinesterase; experiment: In vitro inhibitory concentration against Butyrylcholinesterase of horse serum; value ranges from 6.8-31.2
Summary of the method: as §1

Acetylcholinesterase [30] = biological target: T4, Acetylcholinesterase; experiment: In vitro inhibitory concentration against purified Acetylcholinesterase of human erythrocytes; value ranges from 5.24-30.8
Butyrylcholinesterase [31] = biological target: T3, Butyrylcholinesterase; experiment: In vitro inhibitory concentration against Butyrylcholinesterase of horse serum; value ranges from 1.6-3.6
Acetylcholinesterase [32] = biological target: T4, Acetylcholinesterase; experiment: In vitro inhibitory concentration against purified Acetylcholinesterase of human erythrocytes; value ranges from 13.6-128
[33] = biological target: T2, Amine oxidase [flavin-containing] A; experiment: biochemical

T4 sequence (P22303 whole entry): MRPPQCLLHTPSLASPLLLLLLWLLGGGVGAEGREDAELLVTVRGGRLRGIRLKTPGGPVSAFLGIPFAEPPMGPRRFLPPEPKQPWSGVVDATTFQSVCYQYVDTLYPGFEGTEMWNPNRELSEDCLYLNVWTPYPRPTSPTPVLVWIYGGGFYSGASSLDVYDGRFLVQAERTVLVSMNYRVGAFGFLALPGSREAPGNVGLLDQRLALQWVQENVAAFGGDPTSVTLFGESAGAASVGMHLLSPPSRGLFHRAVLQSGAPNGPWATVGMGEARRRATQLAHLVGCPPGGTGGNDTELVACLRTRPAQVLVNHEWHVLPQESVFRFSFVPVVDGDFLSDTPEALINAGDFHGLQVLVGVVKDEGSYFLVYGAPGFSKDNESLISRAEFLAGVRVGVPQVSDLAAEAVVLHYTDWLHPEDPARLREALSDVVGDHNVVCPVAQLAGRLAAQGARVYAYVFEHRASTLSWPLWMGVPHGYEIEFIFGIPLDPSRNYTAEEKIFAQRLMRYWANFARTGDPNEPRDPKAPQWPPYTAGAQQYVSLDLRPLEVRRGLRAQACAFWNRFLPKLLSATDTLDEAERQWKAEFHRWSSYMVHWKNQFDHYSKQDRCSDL
T3 sequence (Q9N1N9 whole entry): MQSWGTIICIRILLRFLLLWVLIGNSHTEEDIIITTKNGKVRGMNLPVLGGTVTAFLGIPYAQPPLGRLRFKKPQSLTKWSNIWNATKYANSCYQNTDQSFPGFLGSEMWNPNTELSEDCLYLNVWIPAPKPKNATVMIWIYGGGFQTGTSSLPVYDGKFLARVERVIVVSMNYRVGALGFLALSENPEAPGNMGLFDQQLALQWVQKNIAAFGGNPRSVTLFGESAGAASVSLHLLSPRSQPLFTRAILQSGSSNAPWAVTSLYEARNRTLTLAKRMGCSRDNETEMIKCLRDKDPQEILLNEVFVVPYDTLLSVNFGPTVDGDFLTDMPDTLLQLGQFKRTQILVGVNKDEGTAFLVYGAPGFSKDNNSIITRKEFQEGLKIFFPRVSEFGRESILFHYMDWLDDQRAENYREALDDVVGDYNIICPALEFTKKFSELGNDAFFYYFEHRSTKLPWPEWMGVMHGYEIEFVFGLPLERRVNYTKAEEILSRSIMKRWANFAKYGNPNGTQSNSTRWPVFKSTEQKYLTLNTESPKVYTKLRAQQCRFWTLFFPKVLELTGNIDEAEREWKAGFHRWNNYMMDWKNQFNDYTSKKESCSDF

`C#CCN(C)CCc1cccc(O)c1` gave a pIC50 [1] of 5.19 and a pIC50 [2] of 5.89.
`C#CCNC(C)Cc1cccc(OC(=O)N(C)CCCC)c1` (stereo not drawn) gave a pIC50 (Butyrylcholinesterase [3]) of 5.56, a pIC50 (Acetylcholinesterase [4]) of 4.91 and a pIC50 [5] of 6.40. The pIC50 [6] was 4.82.
For `C#CCNC1CCc2ccc(OC(=O)N(C)C)cc2C1` (stereo not drawn), the pIC50 (Acetylcholinesterase [7]) was 5.39, the pIC50 (Butyrylcholinesterase [8]) was 6.11 and the pIC50 [9] was 5.70. It also gave a pIC50 [10] of 3.00.
In the case of `C#CCN(C)C1CCc2c(O)cccc21` (stereo not drawn), the pIC50 [11] was 8.10.
For `CN(C)C(=O)Oc1cccc(CCN)c1`, the pIC50 [12] was 4.02, the pIC50 (Acetylcholinesterase [13]) was 6.64 and the pIC50 [10] was < 3.00.
Work on `C#CCNC(C)Cc1cccc(OC(=O)N(C)C2CCCCC2)c1` (stereo not drawn) yielded a pIC50 (Acetylcholinesterase [14]) of 5.44, a pIC50 [15] of 6.64 and a pIC50 [16] of 4.74.
Compound `C#CCN(C)C1CCc2ccc(O)cc21` (stereo not drawn) has a pIC50 [17] of 7.82 and a pIC50 [18] of 7.52.
Work on `C#CCNC1CCc2c(O)cccc21` (stereo not drawn) yielded a pIC50 [19] of 6.05 and a pIC50 [20] of 6.05.
With `CCCN(C)C(=O)Oc1cccc(CCN)c1` the pIC50 [21] was 3.62 and the pIC50 [10] was < 3.00.
For `CN(C)CCc1cccc(OC(=O)N(C)C)c1`, the pIC50 (Acetylcholinesterase [22]) was 6.80 and the pIC50 [10] was < 3.00.
`CCN(C)C(=O)Oc1ccc2c(c1)C(N)CCC2` (stereo not drawn) was tested, and the pIC50 (Butyrylcholinesterase [23]) was 5.27, the pIC50 (Acetylcholinesterase [24]) was 5.21 and the pIC50 [25] was 3.00.
With `CCN(C)C(=O)Oc1ccc2c(c1)[C@H](N)CC2` the pIC50 (Acetylcholinesterase [26]) was 5.21, the pIC50 [27] was 5.25 and the pIC50 (Butyrylcholinesterase [28]) was 5.71. For the same compound, the pIC50 [10] was < 3.00.
Compound `C#CCN[C@@H]1CCc2ccc(OC(=O)N(C)CCC)cc21` has a pIC50 (Butyrylcholinesterase [29]) of 4.83 and a pIC50 (Acetylcholinesterase [30]) of 4.97.
`C#CCN[C@H]1CCc2ccc(OC(=O)N(C)CC)cc21` showed a pIC50 (Butyrylcholinesterase [31]) of 5.66, a pIC50 (Acetylcholinesterase [32]) of 4.46 and a pIC50 [33] of 3.26. The pIC50 [10] was < 3.00.
